Among the data in ChEMBL document CHEMBL1142170, “Mechanism of activation of beta-D-2'-deoxy-2'-fluoro-2'-c-methylcytidine and inhibition of hepatitis C virus NS5B RNA polymerase” (Antimicrob Agents Chemother, 2007) are kcat/Km, kcat and Km values, retold here.

Holding throughout (format): cell-based
Substrate in data set [1]: C[C@@]1(F)[C@H](O)[C@@H](COP(=O)(O)O)O[C@H]1n1ccc(N)nc1=O
The data set can be described thus: (§1) Ratio of Kcat to Km for YMPK activity expressed in Huh7 cells. The conditions noted are these: Homo sapiens; Huh-7. In short, it runs like this:
(§2)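 Human YMPK cloned from Huh-7 cells, 37°C, coupled pyruvate kinase/lactate dehydrogenase assay following NADH at 340 nm. Tris-HCl pH 7.5, 1 mM ATP, MgCl2. Enzyme 80 nM with natural monophosphates, 200 nM with the analog monophosphate. Monophosphate substrate concentration varied, steady-state parameters as mean ± SD.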

Substrate in data set [2]: Nc1ccn([C@@H]2O[C@H](COP(=O)(O)O)[C@@H](O)[C@H]2O)c(=O)n1
The data set is described as §1. The conditions noted are these: Homo sapiens; Huh-7. In short, it runs like this: as §2

Substrate in data set [3]: Nc1ccn([C@H]2C[C@H](O)[C@@H](COP(=O)(O)O)O2)c(=O)n1
The description is as §1. As to conditions: Homo sapiens; Huh-7. In short, it runs like this: as §2

Substrate in data set [4]: O=c1ccn([C@@H]2O[C@H](COP(=O)(O)O)[C@@H](O)[C@H]2O)c(=O)[nH]1
Described as §1. As to conditions: Homo sapiens; Huh-7. Put shortly:
as §2

Substrate in data set [5]: C[C@@]1(F)[C@H](O)[C@@H](COP(=O)(O)O)O[C@H]1n1ccc(N)nc1=O
The data set can be described thus: (§3) Activity of human YMPK expressed in Huh7 cells assessed as phosphorylation by coupled enzyme assay. As to conditions: Huh-7. Put shortly: as §2

Substrate in data set [6]: Nc1ccn([C@@H]2O[C@H](COP(=O)(O)O)[C@@H](O)[C@H]2O)c(=O)n1
The description is as §3. The conditions noted are these: Huh-7. In short, it runs like this: as §2

Substrate in data set [7]: Nc1ccn([C@H]2C[C@H](O)[C@@H](COP(=O)(O)O)O2)c(=O)n1
The description is as §3. As to conditions: Huh-7. Put shortly: as §2

Substrate in data set [8]: O=c1ccn([C@@H]2O[C@H](COP(=O)(O)O)[C@@H](O)[C@H]2O)c(=O)[nH]1
The data set is described as §3. As to conditions: Huh-7. Put shortly:
as §2

Substrate in data set [9]: O=c1ccn([C@@H]2O[C@H](CO)[C@@H](O)[C@H]2O)c(=O)[nH]1
The data set can be described thus: Ratio of Kcat to Km for UCK1 activity expressed in Huh7 cells. The conditions noted are these: Homo sapiens; Huh-7. Put shortly: (§4)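 His-tagged human UCK-1 cloned from Huh-7 cells, assayed at 25°C by pyruvate kinase/lactate dehydrogenase coupling, NADH oxidation at 340 nm. Buffer 64 mM Tris-HCl pH 7.5, 1 mM ATP, Mg2+, phosphoenolpyruvate. Enzyme 41 nM, or 410 nM for 2′-C-methyl cytidines. Substrate concentration varied. Steady-state parameters reported as mean ± SD.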

Substrate in data set [10]: O=c1ccn([C@@H]2O[C@H](CO)[C@@H](O)[C@H]2O)c(=O)[nH]1
Briefly: Activity of human UCK1 expressed in Huh7 cells assessed as phosphorylation by coupled enzyme assay. As to conditions: Huh-7. Put shortly:
as §4

B1: UMP-CMP kinase (Homo sapiens), P30085 (protein)
chain: MKPLVVFVLGGPGAGKGTQCARIVEKYGYTHLSAGELLRDERKNPDSQYGELIEKYIKEGKIVPVEITISLLKREMDQTMAANAQKNKFLIDGFPRNQDNLQGWNKTMDGKADVSFVLFFDCNNEICIERCLERGKSSGRSDDNRESLEKRIQTYLQSTKPIIDLYEEMGKVKKIDASKSVDEVFDEVVQIFDKEG
In general, kcat/Km refers to the turnover number divided by the Michaelis constant. As usually defined, the kcat is the number of substrate molecules converted per active site and unit of time at saturation. The term Km denotes the substrate concentration at which the rate is half of its maximum. Take B1: the kcat/Km in [1] turned out to be 12000 M⁻¹ s⁻¹; in data set [2], 540000 M⁻¹ s⁻¹; in [3], 36000 M⁻¹ s⁻¹; in data set [4], 540000 M⁻¹ s⁻¹. Also, the catalytic constant (kcat) is 3.3 s⁻¹ in data set [5], 30 s⁻¹ in data set [6], 30 s⁻¹ in data set [7] and 81 s⁻¹ in data set [8]. The Km in [6] came out at 56 µM; in [7] it was 837 µM; in data set [8] it was 151 µM.

B2: Uridine-cytidine kinase 1 (Homo sapiens), Q9HA47 (protein)
chain: MASAGGEDCESPAPEADRPHQRPFLIGVSGGTASGKSTVCEKIMELLGQNEVEQRQRKVVILSQDRFYKVLTAEQKAKALKGQYNFDHPDAFDNDLMHRTLKNIVEGKTVEVPTYDFVTHSRLPETTVVYPADVVLFEGILVFYSQEIRDMFHLRLFVDTDSDVRLSRRVLRDVRRGRDLEQILTQYTTFVKPAFEEFCLPTKKYADVIIPRGVDNMVAINLIVQHIQDILNGDICKWHRGGSNGRSYKRTFSEPGDHPGMLTSGKRSHLESSSRPH
On to B2, for which, in data set [9], the kcat/Km came to 1300 M⁻¹ s⁻¹. For the same protein, in [10], the Michaelis-Menten constant (Km) stood at 407 µM and the catalytic constant (kcat) worked out at 0.51 s⁻¹.
